In ChEMBL document CHEMBL1127035, “Neurosteroid analogues: structure-activity studies of benz[e]indene modulators of GABAA receptor function. 1. The effect of 6-methyl substitution on the electrophysiological activity of 7-substituted benz[e]indene-3-carbonitriles” (J Med Chem, 1993):
Calls of active or inactive are those of the source. No cut-off for these calls is given here.

Tests used:
Format in all cases: functional
Rattus norvegicus [1] = species on record: Rattus norvegicus; assay: Ability of compound at 10 uM for current activation in the absence of GABA in cultured postnatal rat hippocampal neurons using whole-cell patch clamp method; NR=No response
Procedure, shortened: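 Whole-cell voltage clamp at -60 mV and ~22 °C in rat hippocampal cultures (postnatal pups, 3-10 days in vitro), with a CsCl-based pipette solution at pH 7.3. Compound alone, without GABA, was pressure-ejected for 200 ms (DMSO <0.2% final). The peak directly gated current was compared with the same cell's response to 1 μM GABA alone. N = cells.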

Rattus norvegicus [2] = species on record: Rattus norvegicus; assay: Ability of compound at 1 uM to potentiate GABA-mediated currents in cultured postnatal rat hippocampal neurons using whole-cell patch clamp method
Procedure, shortened: (§1)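 Cultured postnatal rat hippocampal neurons (pups 1-2 days old, 3-10 days in vitro) were whole-cell voltage-clamped at -60 mV and room temperature (~22 °C), with a CsCl/HEPES/EGTA pipette solution at pH 7.3. Compound plus 1 μM GABA was pressure-ejected for 200 ms, with DMSO <0.2% final. Peak current was normalized to 1 μM GABA alone on the same cell (100% = no change). N = cells.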

Rattus norvegicus [3] = species on record: Rattus norvegicus; assay: Ability of compound at 1 uM to potentiate GABA-mediated currents in cultured postnatal rat hippocampal neurons using whole-cell patch clamp method; NR=No response; procedure, shortened: as §1
Rattus norvegicus [4] = species on record: Rattus norvegicus; assay: Ability of compound at 10 uM for current activation in the absence of GABA in cultured postnatal rat hippocampal neurons using whole-cell patch clamp method
Procedure, shortened: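 Whole-cell voltage clamp at -60 mV, room temperature (~22 °C), on hippocampal neurons cultured 3-10 days from 1-2 day old albino rat pups. Pipette solution is CsCl-based, pH 7.3. Compound is applied at 10 µM in the absence of GABA (DMSO stock, final DMSO <0.2%) by 200 ms pressure ejection. Peak gated current is compared with the same cell's 1 µM GABA response. N = cells.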

Rattus norvegicus [5] = species on record: Rattus norvegicus; assay: Ability of compound at 1 uM for current activation in the absence of GABA in cultured postnatal rat hippocampal neurons using whole-cell patch clamp method
Rattus norvegicus [6] = species on record: Rattus norvegicus; assay: Effective concentration against current mediated by 1 uM GABA in cultured rat hippocampal neurons
Rattus norvegicus [7] = species on record: Rattus norvegicus; assay: Ability of compound at 1 uM for current activation in the absence of GABA in cultured postnatal rat hippocampal neurons using whole-cell patch clamp method; NR=No response
Rattus norvegicus [8] = species on record: Rattus norvegicus; assay: Ability of compound at 10 uM to potentiate GABA-mediated currents in cultured postnatal rat hippocampal neurons using whole-cell patch clamp method; procedure, shortened: as §1

Row | Structure (SMILES) | Gated current (Rattus norvegicus [1]) | Response (Rattus norvegicus [2]) | Response (Rattus norvegicus [3]) | also measured
1 | CC1(C)C2CC[C@@]3(C)C(CC[C@@H]3C#N)C2CC[C@H]1CCO (some centres not stated) | inactive | 220% |  | 
2 | C[C@]12CCC3C[C@H](CCO)CCC3C1CC[C@H]2C#N (some centres not stated) | inactive |  | inactive | 
3 | C[C@]12CC[C@H]3[C@@H](CC[C@H]4C[C@H](O)CC[C@@H]43)[C@@H]1CC[C@@H]2C#N |  | 372% |  | Gated current (Rattus norvegicus [4]): 38%; Gated current (Rattus norvegicus [5]): 15%
4 | CC(=O)[C@H]1CCC2C3CC[C@@H](CCO)CC3CC[C@@]21C (some centres not stated) |  |  |  | EC50 (Rattus norvegicus [6]): 200 nM
5 | C[C@]12CC[C@H]3[C@@H](CC[C@H]4C[C@H](O)CC[C@@H]43)[C@@H]1CC[C@H]2C#N | inactive |  | inactive | 
6 | CC1(C)C2CC[C@@]3(C)C(CC[C@H]3C#N)C2CC[C@H]1CCO (some centres not stated) | inactive |  | inactive | 
7 | C[C@H]1C2CC[C@@]3(C)C(CC[C@@H]3C#N)C2CC[C@H]1CCO (some centres not stated) |  | 382% |  | Gated current (Rattus norvegicus [4]): 26%; Gated current (Rattus norvegicus [7]): inactive
8 | C[C@@H]1C2CC[C@@]3(C)C(CC[C@@H]3C#N)C2CC[C@H]1CCO (some centres not stated) | inactive |  | inactive | Response (Rattus norvegicus [8]): 244%
9 | C[C@]12CC[C@@H](O)C[C@@H]1CC[C@@H]1[C@@H]2CC[C@]2(C)[C@@H](C#N)CC[C@@H]12 |  | 443% |  | Gated current (Rattus norvegicus [4]): 49%; Gated current (Rattus norvegicus [5]): 22%
10 | C[C@]12CC[C@@H](O)C[C@@H]1CC[C@@H]1[C@@H]2CC[C@]2(C)[C@H](C#N)CC[C@@H]12 | inactive |  | inactive | 
11 | C[C@]12CCC3C[C@H](CCO)CCC3C1CC[C@@H]2C#N (some centres not stated) | inactive | 255% |  | 
12 | C[C@@H]1C2CC[C@@]3(C)C(CC[C@H]3C#N)C2CC[C@H]1CCO (some centres not stated) | inactive |  | inactive | 
